Test results from ChEMBL document CHEMBL4033790, “Design and Synthesis of Novel Deuterated Ligands Functionally Selective for the γ-Aminobutyric Acid Type A Receptor (GABAAR) α6 Subtype with Improved Metabolic Stability and Enhanced Bioavailability” (J Med Chem, 2018).
Converted amounts (≈) assume the structure as drawn. The source made the active and inactive calls. No cut-off for these calls is given here.

Columns and labels:
[1] = target: Voltage-gated inwardly rectifying potassium channel KCNH2 (Homo sapiens, UniProt Q12809); assay: Displacement of [3H]-dofetilide from human ERG expressed in HEK cell membranes at >10 uM after 60 to 90 mins by scintillation counting
[2] = tested on: Mus musculus; assay: Neurotoxicity in Swiss Webster mouse assessed as induction of motor impairment at 40 mg/kg administered via oral gavage measured after 10 to 60 mins by rotarod method; type: toxicity, organism-based; conditions: in vivo
Summary of the method: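 Female mice were given a single oral gavage dose of 40 mg/kg, either in 50% PBS/40% propylene glycol/10% DMSO or, for poorly soluble compounds, in 2% polyethylene glycol plus 2.5% hydroxymethyl cellulose. Rotarod performance was tested 10, 30 and 60 min after dosing, with diazepam 5 mg/kg as positive control.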

[3] = Metabolic stability in human liver microsomes assessed as parent compound remaining at 10 uM after 60 mins by LC-MS analysis; type: ADME, microsome; conditions: read-out: Stability
Summary of the method: (§1)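 The 60 min samples of the microsomal incubation (10 μM compound, human or mouse liver microsomes at 0.5 mg/mL, NADPH regenerating system, 37 °C) were analysed by LC-MS. Detection used SIM mode with dual ESI/APCI ionization, calibrated to the retention times and masses of the parent and its O-demethylated metabolites. Peak intensities were measured.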

[4] = Metabolic stability in mouse liver microsomes assessed as parent compound remaining at 10 uM after 60 mins by LC-MS analysis; type: ADME, microsome; conditions: read-out: Stability; summary of the method: as §1
[5] = organism: Rattus norvegicus; assay: Displacement of [3H]-flunitrazepam from rat brain GABA-A receptor benzodiazepine site […] at 10 uM after 60 to 90 mins by scintillation counting
[6] = target: GABA-A receptor; alpha-6/beta-3/gamma-2 (Homo sapiens) (UniProt P18507+P28472+Q16445); assay: Positive allosteric modulation of GABA-A receptor alpha6beta3gamma2 (unknown origin) expressed in Xenopus laevis oocytes assessed as potentiation of EC3 GABA induced currents up to 10 uM at -60 mV holding potential by electrophysiological method; type: cell-based
Summary of the method: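 Stage 5–6 defolliculated Xenopus oocytes were injected with 2.5 ng total mRNA per oocyte: α1, α2, α3 or α5 with β3 and γ2 at 1:1:5, and α4 or α6 with β3 and γ2 at 3:1:5. Oocytes were kept ≥36 h at 18 °C in NDE medium before recording. Compounds were co-applied with GABA titrated to EC3-5 for each oocyte. Curves were fitted with the Hill equation; mean ± SEM from ≥3 oocytes across two batches.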

[7] = tested on: HEK-293T; assay: Cytotoxicity against HEK293T cells assessed as reduction in cell viability up to 400 uM after 48 hrs by CellTiter-Glo assay; type: cell-based; conditions: human
Summary of the method: (§2)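 HEK293T and HepG2 cells grown in high-glucose DMEM with non-essential amino acids, 10 mM HEPES, penicillin/streptomycin and 10% heat-inactivated FBS. Cells were harvested with trypsin and plated; compound was pin-transferred 3 h later. Incubation was 48 h, then CellTiter-Glo luminescence was read. Controls were DMSO (negative) and a cytotoxic aminoketone (positive). Quadruplicates, three independent runs, normalized to controls, nonlinear regression.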

[8] = tested on: HepG2; assay: Cytotoxicity against human HepG2 cells assessed as reduction in cell viability up to 400 uM after 48 hrs by CellTiter-Glo assay; type: cell-based; conditions: hepg2, 48 h; summary of the method: as §2
[9] = Aqueous solubility of the compound in DI water at pH 7 after 2 hrs by LC-MS analysis; type: physicochemical; conditions: buffer, pH 7, 2 h
Summary of the method: (§3)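 10 mg compound dissolved in 2 mL DMAC; 10 μL of this added to 2 mL DI water (pH 7, sonicated) or 2 mL 0.01 M aq HCl (pH 2), held 2 h at 37 °C. Filtered through 0.45 micron filter, then quantified by LC-MS in SIM mode against calibration curves of standards in DMAC (n = 5); n=3.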

[10] = tested on: Liver; assay: Half life in mouse liver microsomes at 10 uM by LC-MS/MS analysis; type: ADME, microsome
Summary of the method: (§4)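 Compound at 10 μM final was preincubated 5 min at 37 °C with NADPH regenerating system in phosphate buffer, pH 7.4. Human or mouse liver microsomes (0.5 mg/mL protein) were added to start the reaction. Samples were taken at 0 (no microsomes) and 10–60 min and measured by LC-MS/MS against an internal standard. Half-life = 0.693/k, with k the slope of ln peak-area ratio versus time. Three experiments, each in duplicate.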

[11] = Solubility of the compound in 0.01M HCl at pH 2 after 2 hrs by LC-MS analysis; type: physicochemical; conditions: buffer, pH 2, 2 h; summary of the method: as §3
[12] = tested on: Liver; assay: Half life in human liver microsomes at 10 uM by LC-MS/MS analysis; type: ADME, microsome; summary of the method: as §4
[13] = target: T1, 5-hydroxytryptamine receptor 2C (Homo sapiens) (UniProt P28335); assay: Displacement of [3H]-mesulergine from human recombinant 5HT2C receptor expressed in HEK293T cells at 10 uM after 60 to 90 mins by scintillation counting; type: cell-based; conditions: HEK-293T, tested as the 2H-labelled form
T1 sequence (whole entry): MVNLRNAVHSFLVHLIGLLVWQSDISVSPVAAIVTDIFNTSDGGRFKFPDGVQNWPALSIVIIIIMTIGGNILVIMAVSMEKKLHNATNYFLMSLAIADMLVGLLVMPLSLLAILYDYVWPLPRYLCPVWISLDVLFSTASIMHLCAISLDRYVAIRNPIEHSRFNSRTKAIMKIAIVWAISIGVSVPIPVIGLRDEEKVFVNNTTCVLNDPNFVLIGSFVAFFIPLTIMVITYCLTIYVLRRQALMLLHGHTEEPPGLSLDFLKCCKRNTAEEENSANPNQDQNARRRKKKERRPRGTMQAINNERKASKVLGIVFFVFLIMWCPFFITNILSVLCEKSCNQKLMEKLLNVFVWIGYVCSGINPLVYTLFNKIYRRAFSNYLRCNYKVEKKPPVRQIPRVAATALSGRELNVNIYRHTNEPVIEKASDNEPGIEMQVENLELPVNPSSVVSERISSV

[14] = target: 5-hydroxytryptamine receptor 2B (Homo sapiens) (UniProt P41595); assay: Displacement of [3H]-LSD from human recombinant 5HT2B receptor expressed in HEK293 cells at 10 uM after 60 to 90 mins by scintillation counting; type: cell-based; conditions: tested as the 2H-labelled form
[15] = target: 5-hydroxytryptamine receptor 7 (Homo sapiens) (UniProt P34969); assay: Displacement of [3H]-LSD from human recombinant 5HT7 receptor expressed in HEK293 cells at 10 uM after 60 to 90 mins by scintillation counting; type: cell-based; conditions: tested as the 2H-labelled form
[16] = target: Mu-type opioid receptor (Homo sapiens) (UniProt P35372); assay: Displacement of [3H]-DAMGO from human recombinant MOR expressed in HEK293 cells at 10 uM after 60 to 90 mins by scintillation counting; type: cell-based; conditions: tested as the 2H-labelled form
Sequence of Mu-type opioid receptor (Homo sapiens) (P35372 whole entry): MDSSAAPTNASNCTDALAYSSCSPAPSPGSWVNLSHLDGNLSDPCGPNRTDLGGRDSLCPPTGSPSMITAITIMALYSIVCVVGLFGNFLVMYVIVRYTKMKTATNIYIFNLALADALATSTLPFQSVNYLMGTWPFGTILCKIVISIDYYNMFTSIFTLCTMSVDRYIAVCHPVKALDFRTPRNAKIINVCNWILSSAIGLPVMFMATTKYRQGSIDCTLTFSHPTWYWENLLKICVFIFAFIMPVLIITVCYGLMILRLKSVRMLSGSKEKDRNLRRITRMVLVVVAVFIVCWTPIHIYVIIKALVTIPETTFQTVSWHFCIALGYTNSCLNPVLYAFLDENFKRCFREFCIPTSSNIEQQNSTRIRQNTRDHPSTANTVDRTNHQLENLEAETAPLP

Sequence of Voltage-gated inwardly rectifying potassium channel KCNH2 (Q12809 whole entry): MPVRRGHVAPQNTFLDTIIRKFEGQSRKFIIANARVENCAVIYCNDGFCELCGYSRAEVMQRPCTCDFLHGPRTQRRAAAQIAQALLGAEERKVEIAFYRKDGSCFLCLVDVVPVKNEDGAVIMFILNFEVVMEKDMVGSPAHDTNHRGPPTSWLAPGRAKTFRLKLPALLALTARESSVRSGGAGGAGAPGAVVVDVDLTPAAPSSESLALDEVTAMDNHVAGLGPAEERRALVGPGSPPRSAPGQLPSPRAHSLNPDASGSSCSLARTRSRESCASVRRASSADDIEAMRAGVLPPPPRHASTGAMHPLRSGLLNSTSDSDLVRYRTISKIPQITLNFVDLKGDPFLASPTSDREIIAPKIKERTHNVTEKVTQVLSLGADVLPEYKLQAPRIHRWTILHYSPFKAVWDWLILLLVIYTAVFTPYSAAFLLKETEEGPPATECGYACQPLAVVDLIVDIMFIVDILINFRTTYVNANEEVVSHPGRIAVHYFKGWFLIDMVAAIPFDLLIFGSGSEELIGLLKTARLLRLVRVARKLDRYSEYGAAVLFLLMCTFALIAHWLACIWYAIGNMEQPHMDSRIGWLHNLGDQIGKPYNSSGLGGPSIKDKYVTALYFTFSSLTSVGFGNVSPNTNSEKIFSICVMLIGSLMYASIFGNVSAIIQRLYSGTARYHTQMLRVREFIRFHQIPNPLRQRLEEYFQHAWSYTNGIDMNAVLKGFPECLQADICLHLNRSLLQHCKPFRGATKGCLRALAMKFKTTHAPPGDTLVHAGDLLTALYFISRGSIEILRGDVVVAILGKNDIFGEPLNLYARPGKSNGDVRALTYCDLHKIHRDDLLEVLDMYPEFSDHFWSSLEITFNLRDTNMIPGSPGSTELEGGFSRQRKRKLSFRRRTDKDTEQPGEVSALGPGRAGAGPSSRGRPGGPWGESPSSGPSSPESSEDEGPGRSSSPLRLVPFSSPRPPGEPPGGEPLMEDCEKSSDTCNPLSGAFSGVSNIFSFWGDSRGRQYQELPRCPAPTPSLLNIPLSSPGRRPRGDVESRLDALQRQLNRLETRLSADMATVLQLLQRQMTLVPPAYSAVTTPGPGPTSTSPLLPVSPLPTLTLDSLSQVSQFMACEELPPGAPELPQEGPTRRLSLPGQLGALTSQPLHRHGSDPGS
Sequence of 5-hydroxytryptamine receptor 2B (Homo sapiens) (P41595 whole entry): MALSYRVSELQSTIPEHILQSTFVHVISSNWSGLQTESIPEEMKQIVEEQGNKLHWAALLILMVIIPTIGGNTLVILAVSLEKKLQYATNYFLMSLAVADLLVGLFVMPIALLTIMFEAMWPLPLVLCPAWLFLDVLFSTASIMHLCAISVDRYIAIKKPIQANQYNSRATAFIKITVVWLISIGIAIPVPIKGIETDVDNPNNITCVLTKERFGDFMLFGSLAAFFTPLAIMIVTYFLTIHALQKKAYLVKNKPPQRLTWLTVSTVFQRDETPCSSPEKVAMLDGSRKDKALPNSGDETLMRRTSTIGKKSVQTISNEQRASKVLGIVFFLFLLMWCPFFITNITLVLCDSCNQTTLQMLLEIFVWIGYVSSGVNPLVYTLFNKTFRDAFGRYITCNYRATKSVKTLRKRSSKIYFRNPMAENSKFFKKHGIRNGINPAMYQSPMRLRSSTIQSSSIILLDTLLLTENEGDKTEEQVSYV
Sequence of 5-hydroxytryptamine receptor 7 (Homo sapiens) (P34969 whole entry): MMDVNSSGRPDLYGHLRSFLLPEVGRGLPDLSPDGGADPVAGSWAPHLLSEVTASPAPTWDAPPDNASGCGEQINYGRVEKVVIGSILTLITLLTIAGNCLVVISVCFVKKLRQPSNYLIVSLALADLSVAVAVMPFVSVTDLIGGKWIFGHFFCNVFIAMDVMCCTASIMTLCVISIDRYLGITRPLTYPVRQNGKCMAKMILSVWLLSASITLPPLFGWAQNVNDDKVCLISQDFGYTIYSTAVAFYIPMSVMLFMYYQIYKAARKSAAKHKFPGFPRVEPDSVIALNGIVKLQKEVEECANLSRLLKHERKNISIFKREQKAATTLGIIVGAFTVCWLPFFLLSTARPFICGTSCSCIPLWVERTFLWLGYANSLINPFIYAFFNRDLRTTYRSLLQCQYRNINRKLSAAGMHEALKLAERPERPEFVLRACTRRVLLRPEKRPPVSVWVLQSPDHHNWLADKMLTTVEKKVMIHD

| Structure (SMILES) | inhibition (INH) [1] | Activity [2] | remaining at 1 h, 10 µM [3] | remaining at 1 h, 10 µM [4] | t1/2 [10] | t1/2 [12] | also measured |
| --- | --- | --- | --- | --- | --- | --- | --- |
| [2H]C([2H])([2H])Oc1ccc(-n2nc3c4ccc(Br)cc4[nH]cc-3c2=O)cn1 | Not Active | Non-Toxic | 97.8% | 98.4% |  |  |  |
| COc1ccccc1-n1nc2c3cc(Cl)ccc3[nH]cc-2c1=O |  |  |  |  |  |  | inhibition ([5]; tested as the 2H-labelled form): Active; Activity ([6]; tested as the 2H-labelled form): inactive |
| [2H]C([2H])([2H])Oc1ccc(-n2nc3c4cc(Cl)ccc4[nH]cc-3c2=O)cn1 | Not Active | Non-Toxic | 93% | 85.1% |  |  |  |
| [2H]C([2H])([2H])Oc1ccc(-n2nc3c4cc(Cl)ccc4[nH]cc-3c2=O)cc1 | Not Active | Non-Toxic | 92.2% | 85.5% |  |  | Activity [7]: Non-Toxic; Activity [8]: Non-Toxic |
| COc1ccc(-n2nc3c4cnc(OC)cc4[nH]cc-3c2=O)cc1 | Not Active |  | 91% | 93% | 12 h | 10.6 h | solubility [9]: 103.7 µM (≈ 33.4 µg/mL); solubility [11]: 135.9 µM (≈ 43.8 µg/mL); Activity [6]: Active |
| [2H]C([2H])([2H])Oc1cccc(-n2nc3c4ccc(OC)cc4[nH]cc-3c2=O)c1 | Not Active |  | 81.3% | 91.6% | 14.5 h | 3.9 h |  |
| [2H]C([2H])([2H])Oc1ccc(-n2nc3c4cc(OC([2H])([2H])[2H])ccc4[nH]cc-3c2=O)cc1 | Not Active |  |  |  |  |  |  |
| [2H]C([2H])([2H])Oc1ccccc1-n1nc2c3ccc(OC)cc3[nH]cc-2c1=O | Not Active |  | 79.9% | 93% | 10.9 h | 3.5 h |  |
| COc1ccc2c3nn(-c4ccccc4OC)c(=O)c-3c[nH]c2c1 |  |  |  |  |  |  | inhibition ([5]; tested as the 2H-labelled form): inactive |
| COc1ccc(-n2nc3c4ccc(Br)cc4[nH]cc-3c2=O)cn1 | Not Active | Non-Toxic | 93.4% | 93.1% |  |  | solubility [9]: 7.3 µM (≈ 2.71 µg/mL); Activity [7]: Non-Toxic; Activity [8]: Non-Toxic; solubility [11]: 7.2 µM (≈ 2.67 µg/mL); Activity ([6]; tested as the 2H-labelled form): Active |
| [2H]C([2H])([2H])Oc1ccc2c3nn(-c4ccc(OC([2H])([2H])[2H])nc4)c(=O)c-3c[nH]c2c1 |  | Non-Toxic | 90% | 92.5% | 14.5 h | 9.8 h |  |
| [2H]C([2H])([2H])Oc1cccc(-n2nc3c4ccc(OC([2H])([2H])[2H])cc4[nH]cc-3c2=O)c1 | Not Active |  | 89.5% | 90.5% | 9.9 h | 7.7 h | Activity [7]: Non-Toxic; Activity [8]: Non-Toxic |
| [2H]C([2H])([2H])Oc1ccccc1-n1nc2c3ccc(Br)cc3[nH]cc-2c1=O | Not Active |  | 92.8% | 61.3% | 1.5 h | 14.2 h |  |
| [2H]C([2H])([2H])Oc1ccc2[nH]cc3c(=O)n(-c4ccccc4OC([2H])([2H])[2H])nc-3c2c1 | Not Active |  |  |  |  |  |  |
| [2H]C([2H])([2H])Oc1cccc(-n2nc3c4ccc(Br)cc4[nH]cc-3c2=O)c1 | Not Active |  | 63.5% | 79.5% | 3.6 h | 1.8 h |  |
| COc1ccccc1-n1nc2c3ccc(Br)cc3[nH]cc-2c1=O |  |  |  |  |  |  | inhibition [13]: Active; inhibition [14]: Active; inhibition ([5]; tested as the 2H-labelled form): Active; inhibition [15]: Active; inhibition [16]: Active |
| [2H]C([2H])([2H])Oc1cccc(-n2nc3c4cc(OC([2H])([2H])[2H])ccc4[nH]cc-3c2=O)c1 | Not Active |  |  |  |  |  |  |
| COc1ccc(-n2nc3c4cc(Cl)ccc4[nH]cc-3c2=O)cn1 | Not Active | Non-Toxic | 91.6% | 85.6% |  |  | solubility [9]: 0.8 µM (≈ 0.261 µg/mL); Activity [7]: Non-Toxic; Activity [8]: Non-Toxic; solubility [11]: 0.9 µM (≈ 0.294 µg/mL); inhibition [5]: Active; inhibition ([5]; tested as the 2H-labelled form): Active; Activity ([6]; tested as the 2H-labelled form): inactive |
| COc1cccc(-n2nc3c4ccc(Br)cc4[nH]cc-3c2=O)c1 |  |  |  |  |  |  | inhibition [13]: Active; inhibition [14]: Active; inhibition ([5]; tested as the 2H-labelled form): Active; inhibition [15]: Active; inhibition [16]: Active |
| [2H]C([2H])([2H])Oc1ccc2c3nn(-c4ccccc4OC([2H])([2H])[2H])c(=O)c-3c[nH]c2c1 | Not Active |  | 90.5% | 92% | 13.9 h | 9.9 h | Activity [7]: Non-Toxic; Activity [8]: Non-Toxic |
